Measurements from ChEMBL document CHEMBL5252671, “Design, synthesis and evaluation of the anti-breast cancer activity of 1,3-oxazolo[4,5-d]pyrimidine and 1,3-oxazolo[5,4-d]pyrimidine derivatives” (2023).
Calls of active or inactive are those of the source. No cut-off for these calls is given here.

What was measured:
Format in all cases: functional
[1] = test system: MDA-MB-231; test: Antiproliferative activity against human ADK-L knockdown MDA-MB-231 cells assessed as inhibition of cell growth at 1 to 3 uM measured at 24 hrs by trypan blue staining based MTT assay; details: dose 1-3 µM
Method in brief: (§1)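 MDA cell lines were treated with 5-iodotubercidin (1 μM or 3 μM) or with test compound (10 μM or 30 μM). Drugs were dissolved in 0.225% DMSO, which also served as vehicle control. Proliferation was measured by Trypan Blue cell counting every 24 h for several consecutive days after seeding. MTT viability compared wild-type and mutant cells.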

[2] = test system: MDA-MB-231; test: Antiproliferative activity against human wild type MDA-MB-231 cells assessed as inhibition of cell growth at 3 uM measured at 48 hrs by trypan blue staining based MTT assay; method in brief: as §1
[3] = test system: Hs-578T; test: Anticancer activity against human Hs-578T cells measured at 48 hrs
Method in brief: (§2)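 NCI DTP five-dose screen on the breast subpanel: compound at 0.01, 0.1, 1, 10 and 100 μM for 48 h. Cell density read by sulforhodamine B (protein content). GI50, TGI and LC50 were derived from the T, T0 and C optical densities using the NCI formulas.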

[4] = test system: MDA-MB-468; test: Anticancer activity against human MDA-MB-468 cells measured at 48 hrs; method in brief: as §2
[5] = test system: MCF7; test: Antiproliferative activity against human MCF7 cells assessed as inhibition of cell growth at 1 X 10^-5 M measured for 48 hrs by sulforhodamine B assay relative to control; details: MCF7, 48 h, dose 1 10^-5M
Method in brief: (§3)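 NCI one-dose screen. Cells were seeded at 5000-40000/well in RPMI 1640 with 5% FBS and 2 mM L-glutamine and preincubated 24 h at 37 °C in 5% CO2. Compound was added at 10⁻⁵ M for 48 h. Cells were then fixed with 10% TCA, stained with sulforhodamine B, washed with 1% acetic acid, solubilized in 10 mM Tris and read as OD at 510 nm.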

[6] = test system: T47D; test: Anticancer activity against human T47D cells measured at 48 hrs; details: for CC50: read-out: LC50 (the source's name); method in brief: as §2
[7] = test system: MDA-MB-231; test: Antiproliferative activity against human wild type MDA-MB-231 cells assessed as inhibition of cell growth at 3 uM measured at 96 hrs by trypan blue staining based MTT assay; method in brief: as §1
[8] = test system: BT-549; test: Anticancer activity against human BT-549 cells measured at 48 hrs; method in brief: as §2
[9] = test system: MDA-MB-231; test: Antiproliferative activity against human wild type MDA-MB-231 cells assessed as inhibition of cell growth at 3 uM measured at 24 hrs by trypan blue staining based MTT assay; method in brief: as §1
[10] = test system: T47D; test: Antiproliferative activity against human T47D cells assessed as inhibition of cell growth at 1 X 10^-5 M measured for 48 hrs by sulforhodamine B assay relative to control; details: dose 1 10^-5M; method in brief: as §3
[11] = test system: MDA-MB-231; test: Antiproliferative activity against human wild type MDA-MB-231 cells assessed as inhibition of cell growth at 3 uM measured at 24 hrs in presence of 5-Iodotubercidin by trypan blue staining based MTT assay; method in brief: as §1
[12] = test system: MDA-MB-231; test: Antiproliferative activity against human wild type MDA-MB-231 cells assessed as inhibition of cell growth at 10 uM measured at 24 to 96 hrs by trypan blue staining based MTT assay; details: time 24-96 hrs; method in brief: as §1
[13] = test system: MDA-MB-231; test: Anticancer activity against human MDA-MB-231 cells measured at 48 hrs; method in brief: as §2
[14] = test system: MDA-MB-231; test: Antiproliferative activity against human MDA-MB-231 cells assessed as inhibition of cell growth at 1 X 10^-5 M measured for 48 hrs by sulforhodamine B assay relative to control; details: MDA-MB-231, 48 h, dose 1 10^-5M; method in brief: as §3
[15] = test system: MDA-MB-468; test: Antiproliferative activity against human MDA-MB-468 cells assessed as inhibition of cell growth at 1 X 10^-5 M measured for 48 hrs by sulforhodamine B assay relative to control; details: MDA-MB-468, 48 h, dose 1 10^-5M; method in brief: as §3
[16] = test system: MDA-MB-231; test: Antiproliferative activity against human wild type MDA-MB-231 cells assessed as inhibition of cell growth at 10 to 30 uM measured for 24 hrs by trypan blue staining based MTT assay; details: dose 10-30 µM; method in brief: as §1
[17] = test system: MDA-MB-231; test: Antiproliferative activity against human ADK-L knockdown MDA-MB-231 cells assessed as inhibition of cell growth at 1 to 3 uM measured at 24 hrs in presence of 5-iodotubercidin by trypan blue staining based MTT assay; details: dose 1-3 µM; method in brief: as §1
[18] = test system: Hs-578T; test: Antiproliferative activity against human Hs-578T cells assessed as inhibition of cell growth at 1 X 10^-5 M measured for 48 hrs by sulforhodamine B assay relative to control; details: dose 1 10^-5M; method in brief: as §3
[19] = test system: BT-549; test: Antiproliferative activity against human BT-549 cells assessed as inhibition of cell growth at 1 X 10^-5 M measured for 48 hrs by sulforhodamine B assay relative to control; details: BT-549, 48 h, dose 1 10^-5M; method in brief: as §3
[20] = test system: MDA-MB-231; test: Antiproliferative activity against human wild type MDA-MB-231 cells assessed as inhibition of cell growth at 10 to 30 uM measured for 24 hrs in presence of 5-Iodotubercidin by trypan blue staining based MTT assay; details: dose 10-30 µM; method in brief: as §1
[21] = test system: MCF7; test: Anticancer activity against human MCF7 cells measured at 48 hrs; method in brief: as §2

Structure (SMILES) | GI50 [3] | TGI [3] | GI50 [4] | TGI [4] | inhibition at 10 µM [5] | GI50 [6] | TGI [6] | CC50 [6] | GI50 [8] | TGI [8] | inhibition at 10 µM [10] | GI50 [13] | LC50 (concentration killing 50% of starting cells) [13] | TGI [13] | inhibition at 10 µM [14] | inhibition at 10 µM [15] | inhibition at 10 µM [18] | inhibition at 10 µM [19] | GI50 [21] | LC50 (concentration giving 50% net cell kill) [21] | further results
Nc1ncnc2c1c(I)cn2[C@@H]1O[C@H](CO)[C@@H](O)[C@H]1O |  |  |  |  |  |  |  |  |  |  |  |  |  |  |  |  |  |  |  |  | Activity [1]: Active; Activity [2]: Active
c1ccc(-c2nc(N3CCNCC3)c3oc(-c4ccccc4)nc3n2)cc1 | 1880 nM | 4.07 µM | 1730 nM | 3420 nM | 162% | 2100 nM | 4.95 µM | > 100 µM | 1770 nM | 3.41 µM | 142% | 1760 nM | 6.1 µM | 3280 nM | 187% | 174% | 161% | 106% | 1480 nM | 7.4 µM | LC50 (50% lethal concentration) [3]: 8.8 µM; Activity [7]: inactive; Activity [9]: Active; Activity [11]: Active; Activity [12]: Active; Activity [16]: Active; Activity [17]: Active; Activity [20]: Active; TGI [21]: 3310 nM
Cc1ccc(-c2nc3nc(-c4ccccc4)nc(N4CCNCC4)c3o2)cc1 | 2020 nM | 4.22 µM | 290 nM | 1180 nM | 166% | 350 nM | 1.51 µM | 6.33 µM | 1720 nM | 3.2 µM | 168% | 260 nM | 2.61 µM | 670 nM | 179% | 187% | 151% | 172% | 330 nM | 5.74 µM | LC50 (concentration giving 50% net cell kill) [4]: 4.84 µM; LC50 (concentration giving 50% net cell kill) [8]: 5.99 µM; TGI [21]: 1450 nM
c1ccc(-c2nc(N3CCCNCC3)c3oc(-c4ccccc4)nc3n2)cc1 | 1860 nM | 4.13 µM | 1480 nM | 2870 nM | 132% | 1690 nM | 3.48 µM | 7.15 µM | 1730 nM | 3.18 µM | 123% | 1560 nM | 5.65 µM | 2970 nM | 180% | 171% | 131% | 126% | 1410 nM | 5.69 µM | LC50 (50% lethal concentration) [3]: 9.16 µM; LC50 (concentration giving 50% net cell kill) [4]: 5.54 µM; LC50 (concentration giving 50% net cell kill) [8]: 5.86 µM; TGI [21]: 2830 nM
